The values below come from ChEMBL document CHEMBL4396873, “Discovery of Potent, Selective, and Short-Acting Peptidic V2 Receptor Agonists” (J Med Chem, 2019).

The source made the active and inactive calls. The rule behind the calls is not given here. Numbered stars: 1 amine (or outer) side, 2 acyl side, 3 side chain; on linkers, the order of the positions; unused ones are H or OH. Bridge positions count the residues as written; N and C are the ends. Square brackets hold non-standard residues; d marks the D form. Peptide text beside a SMILES is read from it. * marks the point of attachment. Phe(4-Cl) = N[C@@H](Cc1ccc(Cl)cc1)C(=O)O; Phe(4-F) = N[C@@H](Cc1ccc(F)cc1)C(=O)O; 2Thi = N[C@@H](Cc1cccs1)C(=O)O; Agmatine = N=C(N)NCCCCN*; Thz = O=C(O)[C@@H]1CSCN1; X1 = O=C(CCC[*:2])[*:1]

By clearance is commonly meant the rate of elimination divided by the concentration. A lower clearance goes with inefficient removal.

One data set concerns the target Vasopressin V1a receptor (Homo sapiens, UniProt P37288). Kind of data set: Agonist activity at recombinant human V1a receptor expressed in HEK293 cells up to 1000 nM measured after 5 hrs by luciferase reporter gene assay. Format: cell-based. As to conditions: hek293, 5 h.
The nature of data set [1]: Clearance in Sprague-Dawley rat at 0.1 mg/kg, iv administered as cassette dose by LC-MS/MS analysis. As to conditions: in vivo. Format: ADME, organism-based.
Data set [2] in a line: Protein binding in rat plasma at 200 to 1000 ng/ml measured after 15 mins by UC-LC/MS/MS analysis. Format: ADME, cell-free. The note with it: read-out: PPB (converted). Put shortly: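 Peptide spiked into rat plasma to final 200-1000 ng/mL, incubated 15 min at 37 °C, ultracentrifuged at 773,000 xg for 30 min at 37 °C; middle-layer sample quantified by LC/MS/MS; binding (%) = (Ci − Cm)/Ci × 100; quadruplicate.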

In data set [3] the target is T1, Oxytocin receptor (Homo sapiens) (UniProt P30559).
T1 sequence (whole entry): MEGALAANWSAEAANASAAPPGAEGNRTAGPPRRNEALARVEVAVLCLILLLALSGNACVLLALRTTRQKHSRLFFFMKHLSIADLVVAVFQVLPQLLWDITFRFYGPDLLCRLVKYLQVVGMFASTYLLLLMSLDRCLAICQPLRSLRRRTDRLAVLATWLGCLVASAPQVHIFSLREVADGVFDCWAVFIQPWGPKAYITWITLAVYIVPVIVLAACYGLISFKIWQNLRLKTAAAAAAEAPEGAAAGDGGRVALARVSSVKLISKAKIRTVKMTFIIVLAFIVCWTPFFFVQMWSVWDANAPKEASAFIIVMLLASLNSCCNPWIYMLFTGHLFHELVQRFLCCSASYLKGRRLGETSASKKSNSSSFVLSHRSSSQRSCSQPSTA
Kind of data set: Agonist activity at human OTR stably expressed in CHOK1 cells up to 10000 nM by NFAT-luciferase reporter gene assay. It counts as cell-based. For orientation: In a reporter assay the amount or activity of a reporter protein is the signal.

Data set [4] in a line: Non-renal clearance in nephrectomized Sprague-Dawley rat at 0.1 mg/kg, iv administered as cassette dose by LC-MS/MS analysis. It counts as ADME, organism-based. As to conditions: in vivo.

Vasopressin V1a receptor, sequence (P37288 whole entry): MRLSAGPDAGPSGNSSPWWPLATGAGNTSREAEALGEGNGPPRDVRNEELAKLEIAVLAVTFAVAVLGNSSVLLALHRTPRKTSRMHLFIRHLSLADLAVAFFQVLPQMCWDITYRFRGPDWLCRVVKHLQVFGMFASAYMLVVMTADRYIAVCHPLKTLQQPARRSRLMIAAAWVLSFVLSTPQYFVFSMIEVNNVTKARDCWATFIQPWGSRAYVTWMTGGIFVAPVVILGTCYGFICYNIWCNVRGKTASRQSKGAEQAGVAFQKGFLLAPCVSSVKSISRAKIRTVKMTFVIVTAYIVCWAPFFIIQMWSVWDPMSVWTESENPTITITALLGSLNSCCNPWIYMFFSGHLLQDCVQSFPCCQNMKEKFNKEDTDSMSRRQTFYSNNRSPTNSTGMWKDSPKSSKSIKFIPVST

Consider `CC(C)[C@@H]1NC(=O)[C@H](Cc2ccc(F)cc2)NC(=O)[C@H](Cc2ccc(Cl)cc2)NC(=O)CCCSC[C@@H](C(=O)N2CCC[C@H]2C(=O)NCCCCNC(=N)N)NC(=O)[C@H](CC(N)=O)NC1=O` ([Phe(4-Cl)][Phe(4-F)]VNCP-Agmatine; linker N-5 via X1), for which the Activity entry at Vasopressin V1a receptor is “Not Active”. In data set [1], the clearance is 0.45 L/h/kg. Also, the fraction unbound at […] in data set [2] is 0.06. Further, the outcome in data set [3] was inactive.
As for `CC(C)[C@@H]1NC(=O)[C@H](Cc2cccs2)NC(=O)[C@H](Cc2ccc(Cl)cc2)NC(=O)CCCSC[C@@H](C(=O)N2CCC[C@H]2C(=O)N[C@H](CCCNC(=N)N)C(=O)NCc2ccccc2)NC(=O)[C@H](CC(N)=O)NC1=O`, the Activity result at Vasopressin V1a receptor is given as “Not Active”. In data set [1], this molecule gave a clearance of 1.38 L/h/kg. This molecule also showed a CL in data set [4] of 84%. For the same molecule, in data set [2], the fraction unbound at […] is 0.1. Further, in data set [3], the outcome was inactive.
For `CC(C)[C@@H]1NC(=O)[C@H](Cc2ccc(F)cc2)NC(=O)[C@H](Cc2ccc(Cl)cc2)NC(=O)CCCSC[C@@H](C(=O)N2CSC[C@H]2C(=O)NCCCCNC(=N)N)NC(=O)[C@H](CC(N)=O)NC1=O` ([Phe(4-Cl)][Phe(4-F)]VNC[Thz]-Agmatine; linker N-5 via X1), on Vasopressin V1a receptor, the Activity entry is given as “Not Active”. Also, the clearance in data set [1] stood at 0.594 L/h/kg. Besides, the CL in data set [4] was 85%. For the same molecule, the fraction unbound at […] in data set [2] was 0.04. In data set [3], the result was inactive.
In the case of `CCCCNC(=O)[C@@H](CCCNC(=N)N)NC(=O)[C@@H]1CCCN1C(=O)[C@@H]1CSCCCC(=O)N[C@@H](Cc2ccc(Cl)cc2)C(=O)N[C@@H](Cc2cccs2)C(=O)N[C@@H](C(C)C)C(=O)N[C@@H](CC(N)=O)C(=O)N1`, on Vasopressin V1a receptor, the Activity result was “Not Active”. Further, the clearance in data set [1] was 1.86 L/h/kg. In data set [4], this molecule displayed a CL of 57%. In data set [2], the fraction unbound at […] was 0.11. Also, the result in data set [3] was inactive.
For `CC(C)[C@@H]1NC(=O)[C@H](Cc2cccs2)NC(=O)[C@H](Cc2ccc(Cl)cc2)NC(=O)CCCSC[C@@H](C(=O)N2CCC[C@H]2C(=O)N[C@H](CCCNC(=N)N)C(=O)NC2CC2)NC(=O)[C@H](CC(N)=O)NC1=O`, the Activity entry on Vasopressin V1a receptor is “Not Active”. The molecule also yielded a clearance in data set [1] of 0.6 L/h/kg. Also, in data set [4], the CL is recorded as 67%. For the same molecule, in data set [2], the fraction unbound at […] is 0.09. The result in data set [3] was inactive.
In the case of `CC(C)CNC(=O)[C@@H](CCCNC(=N)N)NC(=O)[C@@H]1C[C@@H](O)CN1C(=O)[C@@H]1CSCCCC(=O)N[C@@H](Cc2ccc(Cl)cc2)C(=O)N[C@@H](Cc2cccs2)C(=O)N[C@@H](C(C)C)C(=O)N[C@@H](CC(N)=O)C(=O)N1`, the Activity result at Vasopressin V1a receptor is given as “Not Active”. The clearance in data set [1] amounted to 0.468 L/h/kg. Further, in data set [2], the fraction unbound at […] is 0.13. Further, the outcome in data set [3] was inactive.
As to `CC(C)CNC(=O)[C@@H](CCCNC(=N)N)NC(=O)[C@@H]1CCCN1C(=O)[C@@H]1CCSCCC(=O)N[C@@H](Cc2ccc(Cl)cc2)C(=O)N[C@@H](Cc2ccccc2)C(=O)N[C@@H](C(C)C)C(=O)N[C@@H](CC(N)=O)C(=O)N1`, the Activity result at Vasopressin V1a receptor is on record as “Not Active”. Also, the clearance in data set [1] stood at 0.324 L/h/kg. This molecule showed a CL in data set [4] of 88%. In addition, the fraction unbound at […] in data set [2] is 0.05. The outcome in data set [3] was inactive.
As for `CCNC(=O)[C@@H](CCCNC(=N)N)NC(=O)[C@@H]1CSCN1C(=O)[C@@H]1CSCCCC(=O)N[C@@H](Cc2ccc(Cl)cc2)C(=O)N[C@@H](Cc2cccs2)C(=O)N[C@@H](C(C)C)C(=O)N[C@@H](CC(N)=O)C(=O)N1`, the Activity result at Vasopressin V1a receptor was “Not Active”. In data set [1], this molecule yielded a clearance of 1.68 L/h/kg. In data set [4], this molecule returned a CL of 80%. In addition, the fraction unbound at […] in data set [2] was 0.07. Further, the result in data set [3] was inactive.
As to `CCCNC(=O)[C@@H](CCCNC(=N)N)NC(=O)[C@@H]1CSCN1C(=O)[C@@H]1CSCCCC(=O)N[C@@H](Cc2ccc(Cl)cc2)C(=O)N[C@@H](Cc2cccs2)C(=O)N[C@@H](C(C)C)C(=O)N[C@@H](CC(N)=O)C(=O)N1`, at Vasopressin V1a receptor, the Activity result was “Not Active”. The molecule also registered a clearance in data set [1] of 1.86 L/h/kg. The molecule further came in with a CL in data set [4] of 90%. Besides, the fraction unbound at […] in data set [2] is 0.17. Also, in data set [3], the outcome was inactive.
For the molecule `CC(C)[C@@H]1NC(=O)[C@H](Cc2cccs2)NC(=O)[C@H](Cc2ccc(Cl)cc2)NC(=O)CCCSC[C@@H](C(=O)N2CSC[C@H]2C(=O)NCCCCNC(=N)N)NC(=O)[C@H](CC(N)=O)NC1=O` ([Phe(4-Cl)][2Thi]VNC[Thz]-Agmatine; linker N-5 via X1), at Vasopressin V1a receptor, the Activity result is on record as “Not Active”. This molecule gave a clearance in data set [1] of 0.96 L/h/kg. Besides, in data set [4], the CL is on record as 90%. Further, the fraction unbound at […] in data set [2] was 0.16. In data set [3], the result was inactive.
As to `CCNC(=O)[C@@H](CCCNC(=N)N)NC(=O)[C@@H]1CCCN1C(=O)[C@@H]1CSSCCC(=O)N[C@@H](Cc2ccc(Cl)cc2)C(=O)N[C@@H](Cc2ccccc2)C(=O)N[C@@H](C(C)C)C(=O)N[C@@H](CC(N)=O)C(=O)N1`, the Activity result at Vasopressin V1a receptor is given as “Not Active”. Besides, the clearance in data set [1] stood at 0.426 L/h/kg. In data set [4], this molecule yielded a CL of 47%. Further, the fraction unbound at […] in data set [2] was 0.05.
On to `CCNC(=O)[C@@H](CCCNC(=N)N)NC(=O)[C@@H]1C[C@@H](O)CN1C(=O)[C@@H]1CCSCCC(=O)N[C@@H](Cc2ccc(Cl)cc2)C(=O)N[C@@H](Cc2cccs2)C(=O)N[C@@H](C(C)C)C(=O)N[C@@H](CC(N)=O)C(=O)N1`, for which the Activity result on Vasopressin V1a receptor is “Not Active”. Moreover, the clearance in data set [1] was 0.24 L/h/kg. The molecule also displayed a CL in data set [4] of 58%. Further, the fraction unbound at […] in data set [2] is 0.1. In addition, the result in data set [3] was inactive.
Turning to `CC(C)CNC(=O)[C@@H](CCCNC(=N)N)NC(=O)[C@@H]1CCCN1C(=O)[C@@H]1CSCCCC(=O)N[C@@H](Cc2ccc(Cl)cc2)C(=O)N[C@@H](Cc2cccs2)C(=O)N[C@@H](C(C)C)C(=O)N[C@@H](CC(N)=O)C(=O)N1`, the Activity entry at Vasopressin V1a receptor is listed as “Not Active”. In data set [1], the clearance was 1.44 L/h/kg. The molecule also showed a CL in data set [4] of 63%. Further, the fraction unbound at […] in data set [2] is 0.14. For the same molecule, the outcome in data set [3] was inactive.
Regarding `CC(C)CNC(=O)[C@H](CCCNC(=N)N)NC(=O)[C@@H]1CCCN1C(=O)[C@@H]1CSCCCC(=O)N[C@@H](Cc2ccc(Cl)cc2)C(=O)N[C@@H](Cc2cccs2)C(=O)N[C@@H](C(C)C)C(=O)N[C@@H](CC(N)=O)C(=O)N1`, the Activity result at Vasopressin V1a receptor is recorded as “Not Active”. In data set [1], this molecule returned a clearance of 3.06 L/h/kg. Further, the fraction unbound at […] in data set [2] was 0.16. Further, in data set [3], the result was inactive.
As for `CC(C)CNC(=O)[C@@H](CCCNC(=N)N)NC(=O)[C@@H]1CCCN1C(=O)[C@@H]1CCSCCC(=O)N[C@@H](Cc2ccc(Cl)cc2)C(=O)N[C@@H](Cc2cccs2)C(=O)N[C@@H](C(C)C)C(=O)N[C@@H](CC(N)=O)C(=O)N1`, the Activity entry at Vasopressin V1a receptor is recorded as “Not Active”. Moreover, the result in data set [3] was inactive.
For `CC(C)[C@@H]1NC(=O)[C@H](Cc2cccs2)NC(=O)[C@H](Cc2ccc(Cl)cc2)NC(=O)CCCSC[C@@H](C(=O)N2CCC[C@H]2C(=O)N[C@H](CCCNC(=N)N)C(=O)NCC2CC2)NC(=O)[C@H](CC(N)=O)NC1=O`, the Activity result at Vasopressin V1a receptor is “Not Active”. In addition, in data set [1], the clearance stood at 1.26 L/h/kg. The fraction unbound at […] in data set [2] was 0.16. The result in data set [3] was inactive.
